Measured values as given in ChEMBL document CHEMBL1781920, “Synthesis and antimicrobial activity of some new 4-hetarylpyrazole and furo[2,3-c]pyrazole derivatives” (2011).
In brackets after ≈: the same amount, converted by molar mass.

Experiments:
Type in all cases: functional
[1] = test system: Fusarium oxysporum; test: Antifungal activity against Fusarium oxysporum ATCC 16417 after 48 hrs by serial dilution method; conditions: ATCC 16417, 48 h
How it was run: (§1)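 MICs were measured by microdilution in Sabouraud liquid medium, for compounds with disk zones >14 mm. DMF stocks were serially diluted twofold across 500–3.125. Sealed plates were incubated at 37 °C for 48 h in a humid chamber. The lowest concentration with no visible turbidity was recorded as the MIC.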

[2] = test system: Bacillus thuringiensis; test: Antibacterial activity against Bacillus thuringiensis ATCC 6051 at 1 mg/ml after 24 hrs by agar-diffusion method; conditions: ATCC 6051, 24 h, read-out: IZ
How it was run: (§2)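 Agar disk diffusion on nutrient agar seeded with about 10⁶ CFU/mL of the test bacterium. Filter-paper disks were impregnated with compound in DMF at 1 mg/mL, two disks per plate, in triplicate. DMF alone served as control. Plates were incubated at 37 °C for 24 h, and the mean inhibition-zone diameter was recorded in mm.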

[3] = test system: Botrytis fabae; test: Antifungal activity against Botrytis fabae ATCC 14862 at 1 mg/ml after 48 hrs by agar-diffusion method; conditions: ATCC 14862, 48 h, read-out: IZ
How it was run: (§3)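 Fungi were seeded at 10⁴ CFU/mL onto nutrient agar plates. Filter-paper disks carried compound dissolved in DMF at 1 mg/mL, two disks per plate, in triplicate, with a DMF-only control. After 48 h incubation at 37 °C, the average diameter of the growth-inhibition zone was read in mm.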

[4] = test system: Botrytis fabae; test: Antifungal activity against Botrytis fabae ATCC 14862 after 48 hrs by serial dilution method; conditions: ATCC 14862, 48 h; how it was run: as §1
[5] = test system: Pseudomonas aeruginosa; test: Antibacterial activity against Pseudomonas aeruginosa ATCC 27853 at 1 mg/ml after 24 hrs by agar-diffusion method; conditions: ATCC 27853, 24 h, read-out: IZ; how it was run: as §2
[6] = test system: Bacillus subtilis; test: Antibacterial activity against Bacillus subtilis ATCC 6633 after 24 hrs by serial dilution method; conditions: ATCC 6633, 24 h
How it was run: (§4)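 Broth microdilution in Mueller–Hinton broth, run only for compounds giving zones >14 mm in the disk test. DMF stocks were diluted twofold from 500 to 3.125, and about 10⁶ CFU/mL bacteria were added per well. Sealed plates were kept at 37 °C for 24 h in a humid chamber. MIC was taken as the lowest concentration without visible turbidity.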

[7] = test system: Bacillus thuringiensis; test: Antibacterial activity against Bacillus thuringiensis ATCC 6051 after 24 hrs by serial dilution method; conditions: ATCC 6051, 24 h; how it was run: as §4
[8] = test system: Bacillus subtilis; test: Antibacterial activity against Bacillus subtilis ATCC 6633 at 1 mg/ml after 24 hrs by agar-diffusion method; conditions: ATCC 6633, 24 h, read-out: IZ; how it was run: as §2
[9] = test system: Escherichia coli; test: Antibacterial activity against Escherichia coli ATCC 14169 at 1 mg/ml after 24 hrs by agar-diffusion method; conditions: ATCC 14169, 24 h, read-out: IZ; how it was run: as §2
[10] = test system: Escherichia coli; test: Antibacterial activity against Escherichia coli ATCC 14169 after 24 hrs by serial dilution method; conditions: ATCC 14169, 24 h; how it was run: as §4
[11] = test system: Pseudomonas aeruginosa; test: Antibacterial activity against Pseudomonas aeruginosa ATCC 27853 after 24 hrs by serial dilution method; conditions: ATCC 27853, 24 h; how it was run: as §4
[12] = test system: Fusarium oxysporum; test: Antifungal activity against Fusarium oxysporum ATCC 16417 at 1 mg/ml after 48 hrs by agar-diffusion method; conditions: ATCC 16417, 48 h, read-out: IZ; how it was run: as §3
[13] = test system: Bacillus subtilis; test: Antibacterial activity against Bacillus subtilis ATCC 6633 after 24 hrs by serial dilution method relative to chloramphenicol
[14] = test system: Bacillus subtilis; test: Antibacterial activity against Bacillus subtilis ATCC 6633 after 24 hrs by serial dilution method relative to cephalothin
[15] = test system: Bacillus thuringiensis; test: Antibacterial activity against Bacillus thuringiensis ATCC 6051 after 24 hrs by serial dilution method relative to chloramphenicol

SMILES	MIC [1]	zone of inhibition at 1000 µg/mL [2]	zone of inhibition at 1000 µg/mL [3]	MIC [4]	zone of inhibition at 1000 µg/mL [5]	MIC [6]	MIC [7]	zone of inhibition at 1000 µg/mL [8]	zone of inhibition at 1000 µg/mL [9]	MIC [10]	MIC [11]	zone of inhibition at 1000 µg/mL [12]	Activity [13]	Activity [14]	Activity [15]
Cc1nn(-c2ccccc2)c2c1/C(=N/c1ccccn1)CO2	100 µg/mL (≈ 344 µM)	25 mm	20 mm	50 µg/mL (≈ 172 µM)	15 mm	25 µg/mL (≈ 86.1 µM)	25 µg/mL (≈ 86.1 µM)	26 mm	38 mm	6.25 µg/mL (≈ 21.5 µM)	6.25 µg/mL (≈ 21.5 µM)	16 mm			
Cc1nn(-c2ccccc2)c2c1/C(=N/c1cnccn1)CO2	12.5 µg/mL (≈ 42.9 µM)	15 mm	16 mm	100 µg/mL (≈ 343 µM)	16 mm	12.5 µg/mL (≈ 42.9 µM)	100 µg/mL (≈ 343 µM)	32 mm	20 mm	50 µg/mL (≈ 172 µM)	100 µg/mL (≈ 343 µM)	31 mm	25%	50%	
Cc1nn(-c2ccccc2)c2c1/C(=N/c1nnc[nH]1)CO2	100 µg/mL (≈ 357 µM)	38 mm	19 mm	50 µg/mL (≈ 178 µM)	16 mm	6.25 µg/mL (≈ 22.3 µM)	6.25 µg/mL (≈ 22.3 µM)	38 mm	15 mm	100 µg/mL (≈ 357 µM)	100 µg/mL (≈ 357 µM)	15 mm			
Cc1nn(-c2ccccc2)c2c1/C(=N/c1nc3ccccc3[nH]1)CO2	6.25 µg/mL (≈ 19 µM)	37 mm	37 mm	6.25 µg/mL (≈ 19 µM)	20 mm	3.12 µg/mL (≈ 9.49 µM)	6.25 µg/mL (≈ 19 µM)	44 mm	19 mm	50 µg/mL (≈ 152 µM)	50 µg/mL (≈ 152 µM)	14 mm			
Cc1[nH]n(-c2ccccc2)c(=O)c1-c1cc2c(=O)oc3ccccc3c2o1	6.25 µg/mL (≈ 17.4 µM)	15 mm	37 mm	6.25 µg/mL (≈ 17.4 µM)	38 mm	12.5 µg/mL (≈ 34.9 µM)	100 µg/mL (≈ 279 µM)	33 mm	15 mm	6.25 µg/mL (≈ 17.4 µM)	6.25 µg/mL (≈ 17.4 µM)	37 mm	25%	50%	
Cc1[nH]n(-c2ccccc2)c(=O)c1C(=O)CN1CCCCC1	100 µg/mL (≈ 334 µM)	38 mm	31 mm	12.5 µg/mL (≈ 41.8 µM)	16 mm	3.12 µg/mL (≈ 10.4 µM)	6.25 µg/mL (≈ 20.9 µM)	43 mm	19 mm	50 µg/mL (≈ 167 µM)	100 µg/mL (≈ 334 µM)	14 mm			
Cc1[nH]n(-c2ccccc2)c(=O)c1C(=O)c1cc2ccccc2o1	25 µg/mL (≈ 78.5 µM)	37 mm	19 mm	50 µg/mL (≈ 157 µM)	33 mm	6.25 µg/mL (≈ 19.6 µM)	6.25 µg/mL (≈ 19.6 µM)	38 mm	15 mm	100 µg/mL (≈ 314 µM)	12.5 µg/mL (≈ 39.3 µM)	26 mm	50%		50%
Cc1[nH]n(-c2ccccc2)c(=O)c1C(=O)c1oc2ccccc2c1C	100 µg/mL (≈ 301 µM)	37 mm	15 mm	100 µg/mL (≈ 301 µM)	19 mm	6.25 µg/mL (≈ 18.8 µM)	6.25 µg/mL (≈ 18.8 µM)	37 mm	27 mm	25 µg/mL (≈ 75.2 µM)	50 µg/mL (≈ 150 µM)	15 mm	50%		50%
CC(=O)c1cc(-c2c(C)[nH]n(-c3ccccc3)c2=O)oc1C	50 µg/mL (≈ 169 µM)	37 mm	26 mm	25 µg/mL (≈ 84.4 µM)	18 mm	3.12 µg/mL (≈ 10.5 µM)	6.25 µg/mL (≈ 21.1 µM)	42 mm	15 mm	100 µg/mL (≈ 337 µM)	50 µg/mL (≈ 169 µM)	20 mm			
Cc1[nH]n(-c2ccccc2)c(=O)c1C1=Nc2ccccc2OC1	100 µg/mL (≈ 328 µM)	19 mm	15 mm	100 µg/mL (≈ 328 µM)	15 mm	50 µg/mL (≈ 164 µM)	50 µg/mL (≈ 164 µM)	20 mm	19 mm	50 µg/mL (≈ 164 µM)	100 µg/mL (≈ 328 µM)	15 mm			
Cc1[nH]n(-c2ccccc2)c(=O)c1C(=O)CN1CCOCC1	50 µg/mL (≈ 166 µM)	38 mm	19 mm	50 µg/mL (≈ 166 µM)	20 mm	12.5 µg/mL (≈ 41.5 µM)	6.25 µg/mL (≈ 20.7 µM)	32 mm	16 mm	100 µg/mL (≈ 332 µM)	50 µg/mL (≈ 166 µM)	19 mm			
Cc1[nH]n(-c2ccccc2)c(=O)c1C1=Nc2ccccc2NC1	100 µg/mL (≈ 329 µM)	15 mm	20 mm	50 µg/mL (≈ 164 µM)	19 mm	50 µg/mL (≈ 164 µM)	100 µg/mL (≈ 329 µM)	19 mm	15 mm	100 µg/mL (≈ 329 µM)	50 µg/mL (≈ 164 µM)	15 mm			
Cc1[nH]n(-c2ccccc2)c(=O)c1C1=Nc2ccccc2SC1	100 µg/mL (≈ 311 µM)	15 mm	19 mm	50 µg/mL (≈ 156 µM)	16 mm	100 µg/mL (≈ 311 µM)	100 µg/mL (≈ 311 µM)	15 mm	15 mm	100 µg/mL (≈ 311 µM)	100 µg/mL (≈ 311 µM)	15 mm			
CC(=O)OCC1=C(C(=O)O)N2C(=O)[C@@H](NC(=O)Cc3cccs3)[C@H]2SC1 [CEPHALOTHIN]		37 mm			37 mm	6.25 µg/mL (≈ 15.8 µM)	6.25 µg/mL (≈ 15.8 µM)	36 mm	38 mm	6.25 µg/mL (≈ 15.8 µM)	6.25 µg/mL (≈ 15.8 µM)				
O=C(N[C@H](CO)[C@H](O)c1ccc([N+](=O)[O-])cc1)C(Cl)Cl [CHLORAMPHENICOL]		44 mm			38 mm	3.12 µg/mL (≈ 9.67 µM)	3.12 µg/mL (≈ 9.67 µM)	42 mm	37 mm	6.25 µg/mL (≈ 19.3 µM)	6.25 µg/mL (≈ 19.3 µM)				
C[C@@H]1C[C@@H]([C@H](O)CC2CC(=O)NC(=O)C2)C(=O)[C@@H](C)C1 [CYCLOHEXIMIDE]	3.12 µg/mL (≈ 11.1 µM)		42 mm	3.12 µg/mL (≈ 11.1 µM)								43 mm			
